# An excerpt weighted towards active compounds, which were near 1.7% of everything screened.
# SR-BI uptake up – SR-BI HDL lipid transfer activation. CHO ldlA[mSR-BI] cells, DiI-HDL uptake fluorescence, 3 h; 100 = double the neutral-control signal. activation, % at 12.5 µM. hit rate 0.096% among 320,000;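 active = mean replicate activation of at least 60% and every replicate at or above 60%; inconclusive = mean or all-replicate condition met, but not both; inactive = mean below 60% and not all replicates reaching 60%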;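 note: 0% = median plate neutral-control signal and 100% = twice that signal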
#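 System: CHO ldlA[mSR-BI] cells / Medium: HEPES-buffered (25 mM, pH 7.4) F12 plus 0.5% BSA / Probe or stimulus: labelled HDL, 10 µg/mL / Doses: single compound concentration, delivered by pin transfer / Schedule: 3 h, 37 °C / Measured by: DiI fluorescence, bottom read / Measure: cell-associated DiI fluorescence as measure of HDL uptake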
# Statin myotox sup – suppression of simvastatin myotoxicity | C2C12 myotubes + simvastatin, ATP luminescence, 48 h; scaled: DMSO 0, geranylgeraniol control 100 | rescue of ATP level, % at 7.49 µM | hit rate 0.78% among 330,000 | AID 602340;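 active = mean ATP rescue above about 67%, or every replicate alone reaching that limit, limit read from the data, passing the limit was not always enough; inconclusive = no clear call, values can overlap the other calls; inactive = mean under the limit and some replicate under it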;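 note: myotubes were challenged with 10 µM simvastatin during compound exposure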
# Vif inh – inhibitors of HIV Vif; HEK293T cells, Vif self-association by quenched fluorescence, imaging, 24 h; hit rate 0.35% among 340,000; inhibition, % at 7.49 µM; AID 602346; in the data active = inhibition above about 50%, passing the limit was not always enough; inconclusive = no clear call, values can overlap the other calls; inactive = below about 31%
# SR-BI DiI inh – blocks mouse SR-BI lipid uptake from DiI-HDL; hit rate 0.96% among 320,000; ldlA[mSR-BI] CHO cells, DiI-HDL uptake fluorescence, 3 h; inhibition, % at 12.5 µM; Q61009; AID 488896;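 active = mean replicate inhibition of at least 70% and a set share of replicates each scoring 70 or more; inconclusive = meets just one of the two criteria; inactive = fails both criteria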;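 note: 0% = median of neutral control wells and 100% = median of positive control wells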
# Target sequence (Q61009 whole entry, looked up): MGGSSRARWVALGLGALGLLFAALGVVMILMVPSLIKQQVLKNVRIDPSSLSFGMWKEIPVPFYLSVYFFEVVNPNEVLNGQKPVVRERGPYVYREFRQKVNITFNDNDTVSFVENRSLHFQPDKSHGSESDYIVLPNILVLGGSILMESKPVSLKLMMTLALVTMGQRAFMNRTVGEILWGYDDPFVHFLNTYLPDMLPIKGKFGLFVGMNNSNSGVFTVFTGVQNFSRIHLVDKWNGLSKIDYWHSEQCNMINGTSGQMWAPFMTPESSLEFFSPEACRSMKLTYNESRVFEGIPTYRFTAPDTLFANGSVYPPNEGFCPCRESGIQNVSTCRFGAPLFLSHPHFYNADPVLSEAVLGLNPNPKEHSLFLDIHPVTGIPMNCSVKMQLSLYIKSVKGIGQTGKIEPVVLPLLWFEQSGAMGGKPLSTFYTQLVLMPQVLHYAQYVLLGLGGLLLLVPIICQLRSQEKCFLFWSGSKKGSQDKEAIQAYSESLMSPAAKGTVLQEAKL
# * marks the source's active call; other numbers are inactive results; u = inconclusive; x = no result given.
SMILES,SR-BI uptake up,Statin myotox sup,Vif inh,SR-BI DiI inh
COC(=O)c1cn(C(=O)/C=C/c2ccc(OC)c(OC)c2)c2ccccc12,-93,x,5,93*
Cc1noc(C)c1NC(=O)N[C@@H]1CC[C@H](CC(=O)NCc2ccc(Cl)c(Cl)c2)O[C@H]1CO,x,-2,x,x
Nc1ccn(CC(=O)N[C@H](CO)Cc2c[nH]c3ccccc23)c(=O)n1,2,124*,3,-2
COc1ccc(NC(=O)Nc2cccc3c2O[C@@H](CN(C)C(=O)Nc2cccc4ccccc24)[C@H](C)CN([C@H](C)CO)C3=O)cc1,x,98*,x,x
COCC(=O)Nc1ccc2c(c1)OC[C@H](C)N(CC1CC1)C[C@@H](C)[C@@H](OC)CN(C)C2=O,x,-17,x,x
O=C(Cn1ncc2c3ccccc3n(Cc3ccccc3F)c2c1=O)NCC1CCCO1 (configuration not stated),3,-4,1,-3
O=C(O)CCSCCC(=O)O,1,91*,4,-1
COCC(=O)Nc1ccc2c(c1)OC[C@@H](C)N(C(=O)c1ccccn1)C[C@H](C)[C@@H](OC)CN(C)C2=O,x,-5,x,x
O=S(=O)(c1ccc(F)cc1)N1CC[C@@H]2[C@H]1c1cc(Br)ccc1N[C@@H]2CO,x,-3,x,x
COC(=O)/C(=C\Nc1ccc(OC)cc1)NC(=O)c1ccc(Cl)cc1Cl,-26,x,-11,26
O=C(C[C@@H]1C[C@H]2c3cc(NC(=O)Nc4ccccc4F)ccc3O[C@H]2[C@H](CO)O1)NC1CCCCC1,x,1,x,x
C[C@@H]1CN([C@H](C)CO)C(=O)c2cc(NC(=O)NC3CCCCC3)ccc2O[C@@H]1CN(C)S(=O)(=O)c1ccc(F)cc1,x,-33,x,x
COCCNC(=O)C[C@@H]1CC[C@H](NC(=O)NC2CCCC2)[C@@H](CO)O1,x,-5,x,x
CCc1ccc(/C=N/NC(=O)c2cc(-c3ccncc3)nc3ccccc23)s1,-10,x,29,10
CC(C)NC(=O)N(C)C[C@H]1Oc2ccc(NC(=O)Cc3ccccc3)cc2C(=O)N([C@H](C)CO)C[C@H]1C,x,5,x,x
CS(=O)(=O)N1[C@@H]2Cn3c(cccc3=O)[C@H]1[C@@H](C(=O)NCc1ccccc1)[C@@H]2CO,x,6,x,x
COC(=O)c1cc(=O)n(CCc2ccccc2F)c(=Nc2ccc(F)c(Cl)c2)s1,-48,110*,3,48
O=C(O)CSC1CC(=O)N(c2ccc(Cl)c(Cl)c2)C1=O (configuration not stated),x,138*,6,x
COc1ccc(NC(=O)NCc2ccccn2)cc1,29,110*,-10,-29
COCC#Cc1ccc2c(c1)O[C@@H](CN(C)C(=O)C1CC1)[C@H](C)CN([C@H](C)CO)S2(=O)=O,x,-7,x,x
CCCS(=O)(=O)Nc1ccc(Nc2c3ccccc3nc3ccccc23)c(OC)c1,-80,x,14,80*
CCCCCOc1ccc(Br)cc1/C(C)=N/NC1=NCCN1,-36,-67,75*,36
CCOC(=O)C1=C(N)c2ccccc2CC1C(C)C (configuration not stated),19,123*,-6,-19
CC(=O)Nc1ccc(C(=O)N/N=C/c2cc(Br)cc(Br)c2O)cc1,-135,0,1,135*
CCOC(=O)C1(C)NC(c2ccc(N(C)C)cc2)C2C(=O)N(CC)C(=O)C21 (configuration not stated),-5,1,4,5
SMILES,SR-BI uptake up,Statin myotox sup,Vif inh,SR-BI DiI inh
CCC(=O)Nc1ccc(S(=O)(=O)Nc2nccs2)cc1,17,7,3,-17
COc1cccc(NC(=O)c2ccnc(N3CCC(C(=O)NCc4cc(OC)ccc4OC)CC3)c2)c1,-79,-11,-11,79*
Cc1cccc(/C=C2\Sc3ccc(C(=O)NCC4CCCO4)cc3N(C)C2=O)c1 (configuration not stated),-92,-5,0,92*
COC(=O)c1c(-c2ccsc2)sc2ccc(-c3cc(OC)c(OC)c(OC)c3)cc12,-75,-21,-3,75*
C[C@@H]1CN([C@H](C)CO)S(=O)(=O)c2ccc(-c3ccncc3)cc2O[C@H]1CN(C)C(=O)CC1CC1,x,-8,x,x
CCCSC1=N/C(=C\c2ccc3c(c2)OCO3)C(=O)S1,14,x,-15,-14
Clc1ccc(C2=NCCn3nc4ccccc4c32)cc1,-24,12,-3,24
COCc1cn(CC[C@@H]2CC[C@H](NC(=O)c3ccc(F)cc3)[C@H](CO)O2)nn1,x,14,x,x
COc1cc(/C=C/C(=O)/C=C(O)/C=C/c2ccc(O)c(OC)c2)ccc1O,-40,140*,0,40
CCc1cccc(NC(=O)c2ccc(CNc3c(N4CCCC4)c(=O)c3=O)cc2)c1,-28,100*,-1,28
Cc1cccc(NC(=O)c2ccc(N(C)C3CCCCC3)c([N+](=O)[O-])c2)n1,-85,-19,-21,85*
O=C(NCCCN1CCc2ccccc2C1)Nc1ccc(Cl)cc1,22,87*,-2,-22
CNC[C@H]1OCCCC[C@H](C)Oc2ccc(NC(=O)Nc3ccc(F)cc3)cc2C(=O)N([C@H](C)CO)C[C@H]1C,x,7,x,x
COc1ccc(C(=O)N/N=C/c2ccc(OC)c(COc3ccccc3)c2)cc1,-44,-3,-4,44
CCC(=O)N1C[C@H](C)[C@@H](OC)CN(C)C(=O)c2ccc(NC(=O)Nc3cccc(F)c3)cc2OC[C@@H]1C,x,11,x,x
O=C(C[C@@H]1CC[C@@H]2[C@H](COC[C@H](O)CN2C(=O)C2CCOCC2)O1)NCc1ccncc1,x,-19,x,x
C[C@H]1CN([C@@H](C)CO)C(=O)c2cc(N(C)C)ccc2O[C@@H]1CN(C)Cc1ccc(C(=O)Nc2ccccc2N)cc1,x,81*,x,x
CCc1nn(C(C)C(=O)NCCN2CCCCCC2)c(=O)c2cc3occc3n12 (configuration not stated),18,-2,-1,-18
CC(C)C(=O)Nc1ccc2c(c1)C(=O)N(C)[C@H]1CC[C@H](CC(=O)NCc3ccc(F)cc3)O[C@@H]1CO2,x,5,x,x
COc1ccc(N2CCN(C(=O)C3CCN(S(=O)(=O)c4cccs4)CC3)CC2)cc1,18,x,4,-18
CCN(CC)S(=O)(=O)c1ccc(NC(=O)c2ccc(Cl)nc2)cc1,-76,x,2,76*
CCOc1ccccc1NC(=O)CCCNC(=O)Cn1cnc2sc(C)c(C)c2c1=O,-72,13,-11,72*
Cc1nn(-c2ccccn2)c2c1-c1nc(N)ncc1CC2,4,115*,x,-4
C[C@H](CO)N1C[C@H](C)[C@@H](CN(C)C(=O)Nc2ccc3c(c2)OCO3)OCCCC[C@H](C)Oc2ccc(NS(=O)(=O)c3cccs3)cc2C1=O,x,60,x,x
C[C@H](CO)N1C[C@H](C)[C@H](CN(C)Cc2ccc(C(=O)Nc3ccccc3N)cc2)Oc2ccc(NC(=O)Nc3cccc4ccccc34)cc2CC1=O,x,240*,x,x
N#Cc1sc2nc(-c3cccs3)cc(-c3ccccc3)c2c1N,-84,23,14,84*
Cc1[nH]c(C(=O)N/N=C/c2ccc(N(C)C)cc2)c(C)c1C(=O)N/N=C/c1ccc(N(C)C)cc1,-87,x,-10,87*
CS(=O)(=O)Nc1ccc(C(=O)Nc2ccccc2C(=O)N2CCCC2)cc1,14,90*,-2,-14
O=C(/C=C/c1c(F)cccc1Cl)c1ccc(F)cc1,x,129*,-3,x

# Source: PubChem BioAssay (Broad Institute)
